ChEMBL document CHEMBL4354843, “Structure-Based Design of a Potent and Selective Covalent Inhibitor for SRC Kinase That Targets a P-Loop Cysteine” (J Med Chem, 2020)

Experiments:
[1] = target: TGF-beta receptor type-2 (Homo sapiens) (UniProt P37173); test: Binding affinity to wild-type human partial length TGFBR2 (I218 to K567 residues) expressed in bacterial expression system assessed as residual binding level at 1 uM by Kinomescan method relative to control
[2] = target: Cyclin-dependent kinase 16 (Homo sapiens) (UniProt Q00536); test: Binding affinity to wild-type human partial length PCTK1 (G160 to A474 residues) expressed in mammalian expression system assessed as residual binding level at 1 uM by Kinomescan method relative to control
[3] = target: Serine/threonine-protein kinase Sgk1 (Homo sapiens) (UniProt O00141); test: Binding affinity to wild-type human partial length SGK (I60 to L431 residues) expressed in mammalian expression system assessed as residual binding level at 1 uM by Kinomescan method relative to control
Serine/threonine-protein kinase Sgk1 (Homo sapiens), sequence (O00141 whole entry, the tested form may be a part): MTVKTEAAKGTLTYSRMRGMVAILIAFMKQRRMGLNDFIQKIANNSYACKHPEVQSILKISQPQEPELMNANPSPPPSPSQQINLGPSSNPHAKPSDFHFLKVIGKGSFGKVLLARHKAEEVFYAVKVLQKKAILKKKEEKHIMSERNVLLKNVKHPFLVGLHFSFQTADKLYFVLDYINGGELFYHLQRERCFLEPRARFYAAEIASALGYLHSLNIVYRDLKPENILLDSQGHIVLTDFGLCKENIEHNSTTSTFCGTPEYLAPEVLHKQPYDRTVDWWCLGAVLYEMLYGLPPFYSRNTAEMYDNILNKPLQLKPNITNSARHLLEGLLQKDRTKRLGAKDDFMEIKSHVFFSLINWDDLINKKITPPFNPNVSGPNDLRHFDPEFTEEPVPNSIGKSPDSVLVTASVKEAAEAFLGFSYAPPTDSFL

[4] = system: Receptor-type tyrosine-protein kinase FLT3 (Homo sapiens), P36888 [D835H]; test: Binding affinity to human partial length FLT3 D835H mutant (V592 to Y969 residues) expressed in bacterial expression system assessed as residual binding level at 1 uM by Kinomescan method relative to control
How it was run: (§1)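 KinomeScan active site-directed competition binding panel (468 kinases), compound tested at 1 μM. Result expressed as remaining kinase signal versus DMSO control (percent of control).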

[5] = target: Macrophage-stimulating protein receptor (Homo sapiens) (UniProt Q04912); test: Binding affinity to wild-type human partial length MST1R (I1057 to L1363 residues) expressed in bacterial expression system assessed as residual binding level at 1 uM by Kinomescan method relative to control
[6] = target: Hepatocyte growth factor receptor (Homo sapiens) (UniProt P08581); test: Binding affinity to wild-type human partial length MET (D1010 to S1367 residues) expressed in bacterial expression system assessed as residual binding level at 1 uM by Kinomescan method relative to control
[7] = system: Phosphatidylinositol 4,5-bisphosphate 3-kinase catalytic subunit alpha isoform (Homo sapiens), P42336 [E542K]; test: Binding affinity to human partial length PIK3CA E542K mutant (R108 to N1068 residues) expressed in mammalian expression system assessed as residual binding level at 1 uM by Kinomescan method relative to control; how it was run: as §1
Phosphatidylinositol 4,5-bisphosphate 3-kinase catalytic subunit alpha isoform (Homo sapiens), P42336 [E542K], sequence (P42336 whole entry E542K, the tested form may be a part, canonical isoform): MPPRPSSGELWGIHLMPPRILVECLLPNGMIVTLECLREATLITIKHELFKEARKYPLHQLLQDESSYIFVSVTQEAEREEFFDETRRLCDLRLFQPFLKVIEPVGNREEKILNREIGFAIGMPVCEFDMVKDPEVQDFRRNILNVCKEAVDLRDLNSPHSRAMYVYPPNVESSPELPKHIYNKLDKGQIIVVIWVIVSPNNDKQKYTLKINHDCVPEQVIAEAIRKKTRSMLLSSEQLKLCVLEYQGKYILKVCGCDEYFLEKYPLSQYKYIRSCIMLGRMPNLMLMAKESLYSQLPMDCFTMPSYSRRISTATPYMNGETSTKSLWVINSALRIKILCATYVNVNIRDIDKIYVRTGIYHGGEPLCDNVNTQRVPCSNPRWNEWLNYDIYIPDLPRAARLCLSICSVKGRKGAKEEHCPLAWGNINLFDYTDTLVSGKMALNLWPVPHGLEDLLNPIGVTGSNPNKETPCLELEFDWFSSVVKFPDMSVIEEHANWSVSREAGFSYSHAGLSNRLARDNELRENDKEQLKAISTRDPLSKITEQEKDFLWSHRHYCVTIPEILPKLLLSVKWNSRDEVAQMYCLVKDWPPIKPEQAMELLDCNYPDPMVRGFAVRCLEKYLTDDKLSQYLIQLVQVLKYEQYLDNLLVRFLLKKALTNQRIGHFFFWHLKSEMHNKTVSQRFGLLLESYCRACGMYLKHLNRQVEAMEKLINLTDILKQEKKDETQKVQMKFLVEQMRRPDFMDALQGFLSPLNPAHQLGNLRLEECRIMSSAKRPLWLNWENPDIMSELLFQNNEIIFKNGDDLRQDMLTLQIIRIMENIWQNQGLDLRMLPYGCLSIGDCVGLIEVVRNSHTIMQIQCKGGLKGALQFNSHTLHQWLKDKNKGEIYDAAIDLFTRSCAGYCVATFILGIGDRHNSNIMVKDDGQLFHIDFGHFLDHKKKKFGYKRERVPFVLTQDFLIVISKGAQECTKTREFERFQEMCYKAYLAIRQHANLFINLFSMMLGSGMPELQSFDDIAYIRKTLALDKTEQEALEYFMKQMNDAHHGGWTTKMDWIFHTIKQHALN

[8] = target: Receptor tyrosine-protein kinase erbB-3 (Homo sapiens) (UniProt P21860); test: Binding affinity to wild-type human partial length ERBB3 (G684 to A987 residues) expressed in mammalian expression system assessed as residual binding level at 1 uM by Kinomescan method relative to control
[9] = system: Tyrosine-protein kinase ABL1 (Homo sapiens), P00519 [F317I]; test: Binding affinity to human phosphorylated ABL1 F317I mutant (S229 to K512 residues) expressed in mammalian expression system assessed as residual binding level at 1 uM by Kinomescan method relative to control; how it was run: as §1
[10] = target: Mitogen-activated protein kinase 13 (Homo sapiens) (UniProt O15264); test: Binding affinity to wild-type human full length p38-delta (M1 to L365 residues) expressed in bacterial expression system assessed as residual binding level at 1 uM by Kinomescan method relative to control
[11] = target: Serine/threonine-protein kinase PAK 3 (Homo sapiens) (UniProt O75914); test: Binding affinity to wild-type human full length PAK3 (M1 to R544 residues) expressed in bacterial expression system assessed as residual binding level at 1 uM by Kinomescan method relative to control
How it was run: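 KinomeScan, an active site-directed competition binding panel of 468 kinases. The test compound was at 1 μM. The readout is remaining kinase binding as a percentage of the DMSO control. Scores above 35% were treated as weak binding and not listed.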

[12] = target: Serine/threonine-protein kinase tousled-like 2 (Homo sapiens) (UniProt Q86UE8); test: Binding affinity to wild-type human partial length TLK2 (E424 to N749 residues) expressed in bacterial expression system assessed as residual binding level at 1 uM by Kinomescan method relative to control
[13] = system: Tyrosine-protein kinase ABL1 (Homo sapiens), P00519 [F317L]; test: Binding affinity to human phosphorylated ABL1 F317L mutant (S229 to K512 residues) expressed in mammalian expression system assessed as residual binding level at 1 uM by Kinomescan method relative to control; how it was run: as §1
MDA-MB-231 = test: Antiproliferative activity against human MDA-MB-231 cells assessed as reduction in cell viability incubated for 72 hrs by cell-titer glo assay relative to control; type: functional
How it was run: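 Cells seeded at 2000 cells/well, dosed next day with a range of concentrations (DMSO 0.2% as control), 72 h exposure, viability read by CellTiter-Glo luminescence. Dose–response curves and GR values derived with the online GR calculator. Two independent experiments, each in technical triplicate.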

[14] = target: Homeodomain-interacting protein kinase 2 (Homo sapiens) (UniProt Q9H2X6); test: Binding affinity to wild-type human partial length HIPK2 (M153 to S564 residues) expressed in mammalian expression system assessed as residual binding level at 1 uM by Kinomescan method relative to control
Homeodomain-interacting protein kinase 2 (Homo sapiens), sequence (Q9H2X6 whole entry, looked up, the tested form may be a part): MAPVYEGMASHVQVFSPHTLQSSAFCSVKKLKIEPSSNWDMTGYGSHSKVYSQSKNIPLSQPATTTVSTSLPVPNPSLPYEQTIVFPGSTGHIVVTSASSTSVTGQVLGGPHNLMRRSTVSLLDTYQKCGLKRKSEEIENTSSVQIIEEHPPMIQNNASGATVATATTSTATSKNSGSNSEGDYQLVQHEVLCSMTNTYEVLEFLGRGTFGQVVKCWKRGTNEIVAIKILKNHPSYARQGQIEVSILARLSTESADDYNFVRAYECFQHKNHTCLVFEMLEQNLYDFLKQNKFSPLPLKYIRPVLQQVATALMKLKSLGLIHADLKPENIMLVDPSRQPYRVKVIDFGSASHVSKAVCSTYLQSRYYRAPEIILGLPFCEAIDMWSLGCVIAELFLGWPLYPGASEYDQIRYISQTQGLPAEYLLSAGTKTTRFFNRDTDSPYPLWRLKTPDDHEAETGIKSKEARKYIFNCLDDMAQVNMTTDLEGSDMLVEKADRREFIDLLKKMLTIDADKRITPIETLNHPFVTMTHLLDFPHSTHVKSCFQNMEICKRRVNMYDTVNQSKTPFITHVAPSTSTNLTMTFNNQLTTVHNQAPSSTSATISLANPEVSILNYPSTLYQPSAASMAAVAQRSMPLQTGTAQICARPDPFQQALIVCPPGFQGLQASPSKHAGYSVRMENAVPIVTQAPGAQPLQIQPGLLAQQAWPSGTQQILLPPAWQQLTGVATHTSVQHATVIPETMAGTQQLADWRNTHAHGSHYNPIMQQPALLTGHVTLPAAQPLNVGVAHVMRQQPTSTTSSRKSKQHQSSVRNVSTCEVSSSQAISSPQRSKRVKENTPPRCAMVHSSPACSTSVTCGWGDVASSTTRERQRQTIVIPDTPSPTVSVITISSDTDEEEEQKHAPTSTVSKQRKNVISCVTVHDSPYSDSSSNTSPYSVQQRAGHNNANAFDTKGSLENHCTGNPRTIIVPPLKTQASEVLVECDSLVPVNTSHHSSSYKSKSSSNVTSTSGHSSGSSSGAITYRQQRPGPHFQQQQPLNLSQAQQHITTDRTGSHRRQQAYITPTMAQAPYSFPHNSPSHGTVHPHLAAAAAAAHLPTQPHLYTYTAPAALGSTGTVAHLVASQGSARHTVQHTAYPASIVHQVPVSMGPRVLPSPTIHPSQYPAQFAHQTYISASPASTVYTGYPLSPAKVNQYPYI

[15] = target: Serine/threonine-protein kinase TAO1 (Homo sapiens) (UniProt Q7L7X3); test: Binding affinity to wild-type human partial length TAOK1 (M1 to A320 residues) expressed in mammalian expression system assessed as residual binding level at 1 uM by Kinomescan method relative to control
[16] = target: Tyrosine-protein kinase JAK3 (Homo sapiens) (UniProt P52333); test: Binding affinity to wild-type human partial length JAK3 JH1 catalytic domain (I781 to S1124 residues) expressed in mammalian expression system assessed as residual binding level at 1 uM by Kinomescan method relative to control
How it was run: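 Active-site-directed competition binding panel of 468 kinases (KinomeScan), compound at 1 μM. The read-out is kinase remaining bound, given as a percentage of the DMSO control. […]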

[17] = target: Tyrosine-protein kinase HCK (Homo sapiens, UniProt P08631); test: Inhibition of HCK (unknown origin)
[18] = target: Mitogen-activated protein kinase 10 (Homo sapiens) (UniProt P53779); test: Binding affinity to wild-type human partial length JNK3 (V28 to Q422 residues) expressed in mammalian expression system assessed as residual binding level at 1 uM by Kinomescan method relative to control
Mitogen-activated protein kinase 10 (Homo sapiens), sequence (P53779 whole entry, the tested form may be a part): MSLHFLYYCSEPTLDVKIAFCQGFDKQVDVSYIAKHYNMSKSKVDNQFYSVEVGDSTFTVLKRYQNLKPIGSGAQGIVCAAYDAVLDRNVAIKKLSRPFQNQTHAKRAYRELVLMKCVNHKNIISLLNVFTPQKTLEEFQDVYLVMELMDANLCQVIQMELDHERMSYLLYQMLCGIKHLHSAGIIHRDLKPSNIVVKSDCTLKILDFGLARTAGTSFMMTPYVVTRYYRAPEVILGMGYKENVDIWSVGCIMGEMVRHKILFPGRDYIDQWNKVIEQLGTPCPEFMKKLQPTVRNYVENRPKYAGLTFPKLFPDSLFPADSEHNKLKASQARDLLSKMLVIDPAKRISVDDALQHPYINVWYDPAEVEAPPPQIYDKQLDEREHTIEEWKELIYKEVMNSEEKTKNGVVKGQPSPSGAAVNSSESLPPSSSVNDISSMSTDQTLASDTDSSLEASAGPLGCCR

[19] = target: Interleukin-1 receptor-associated kinase 1 (Homo sapiens) (UniProt P51617); test: Binding affinity to wild-type human partial length IRAK1 (R194 to S712 residues) expressed in mammalian expression system assessed as residual binding level at 1 uM by Kinomescan method relative to control
Interleukin-1 receptor-associated kinase 1 (Homo sapiens), sequence (P51617 whole entry, looked up, the tested form may be a part): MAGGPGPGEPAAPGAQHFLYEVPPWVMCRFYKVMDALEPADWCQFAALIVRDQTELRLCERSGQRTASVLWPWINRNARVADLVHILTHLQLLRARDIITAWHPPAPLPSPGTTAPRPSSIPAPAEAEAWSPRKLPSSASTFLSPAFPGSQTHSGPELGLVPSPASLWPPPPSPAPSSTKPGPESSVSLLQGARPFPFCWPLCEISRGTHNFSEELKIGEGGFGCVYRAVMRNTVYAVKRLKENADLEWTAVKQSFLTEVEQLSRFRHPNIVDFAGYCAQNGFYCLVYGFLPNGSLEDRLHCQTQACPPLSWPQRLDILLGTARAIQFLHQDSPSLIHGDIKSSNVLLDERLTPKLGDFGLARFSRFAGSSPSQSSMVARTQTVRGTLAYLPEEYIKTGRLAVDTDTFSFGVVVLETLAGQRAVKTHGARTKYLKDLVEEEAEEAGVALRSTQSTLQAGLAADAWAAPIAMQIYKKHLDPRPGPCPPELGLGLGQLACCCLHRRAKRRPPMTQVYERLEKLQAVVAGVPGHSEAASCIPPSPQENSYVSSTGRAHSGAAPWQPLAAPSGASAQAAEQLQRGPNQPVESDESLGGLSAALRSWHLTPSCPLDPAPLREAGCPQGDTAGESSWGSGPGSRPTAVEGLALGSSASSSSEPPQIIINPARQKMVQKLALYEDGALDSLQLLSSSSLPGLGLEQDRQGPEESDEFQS

[20] = target: Interferon-induced, double-stranded RNA-activated protein kinase (Homo sapiens) (UniProt P19525); test: Binding affinity to wild-type human partial length PRKR (F247 to C551 residues) expressed in bacterial expression system assessed as residual binding level at 1 uM by Kinomescan method relative to control
Interferon-induced, double-stranded RNA-activated protein kinase (Homo sapiens), sequence (P19525 whole entry, the tested form may be a part): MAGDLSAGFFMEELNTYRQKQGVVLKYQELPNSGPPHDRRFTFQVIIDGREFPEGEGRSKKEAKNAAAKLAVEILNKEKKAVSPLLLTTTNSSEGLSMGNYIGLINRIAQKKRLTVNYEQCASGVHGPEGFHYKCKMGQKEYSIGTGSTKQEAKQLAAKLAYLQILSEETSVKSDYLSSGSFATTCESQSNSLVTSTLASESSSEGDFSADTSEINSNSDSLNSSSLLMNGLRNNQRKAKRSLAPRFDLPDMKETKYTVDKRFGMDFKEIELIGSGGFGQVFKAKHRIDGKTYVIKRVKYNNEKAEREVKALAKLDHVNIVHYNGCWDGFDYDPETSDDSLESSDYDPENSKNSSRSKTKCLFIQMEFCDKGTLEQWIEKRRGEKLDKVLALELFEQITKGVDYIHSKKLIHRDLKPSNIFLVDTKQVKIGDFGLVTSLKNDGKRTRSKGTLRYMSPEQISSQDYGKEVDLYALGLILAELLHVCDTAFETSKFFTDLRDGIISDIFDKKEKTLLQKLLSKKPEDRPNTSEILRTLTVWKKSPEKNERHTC

[21] = system: Epidermal growth factor receptor (Homo sapiens), P00533 [UNDEFINED MUTATION]; test: Binding affinity to human partial length EGFR L747-E749del/A750P mutant expressed in bacterial expression system assessed as residual binding level at 1 uM by Kinomescan method relative to control; how it was run: as §1

TGF-beta receptor type-2 (Homo sapiens), sequence (P37173 whole entry, the tested form may be a part): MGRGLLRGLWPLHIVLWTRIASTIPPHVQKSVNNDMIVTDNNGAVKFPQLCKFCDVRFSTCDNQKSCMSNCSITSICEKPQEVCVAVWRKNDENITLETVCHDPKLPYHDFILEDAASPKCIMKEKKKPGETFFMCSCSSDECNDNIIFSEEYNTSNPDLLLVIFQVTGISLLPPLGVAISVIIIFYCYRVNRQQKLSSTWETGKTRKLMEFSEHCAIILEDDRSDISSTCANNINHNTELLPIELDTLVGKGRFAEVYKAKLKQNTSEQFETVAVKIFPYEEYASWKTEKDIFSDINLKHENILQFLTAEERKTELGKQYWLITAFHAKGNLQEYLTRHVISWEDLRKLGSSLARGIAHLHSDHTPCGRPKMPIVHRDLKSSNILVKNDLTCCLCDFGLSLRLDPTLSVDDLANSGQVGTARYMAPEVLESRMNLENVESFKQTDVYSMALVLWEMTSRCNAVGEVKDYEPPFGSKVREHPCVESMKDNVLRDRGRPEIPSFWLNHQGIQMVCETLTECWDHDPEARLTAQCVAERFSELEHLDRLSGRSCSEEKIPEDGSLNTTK

Molecule `C=CC(=O)Nc1ccccc1Nc1nc(Nc2ccc(N3CCN(C)CC3)cc2)ncc1C(=O)Nc1c(C)cccc1Cl` has an Activity [1] of 100%, an Activity [2] of 100% and an Activity [3] of 95%. It also gave an Activity [4] of 95%, an Activity [5] of 100% and an Activity [6] of 100%. It also gave an Activity [7] of 100%, an Activity [8] of 89% and an Activity [9] of 6.9%. The Activity [10] was 100%, the Activity [11] was 76% and the Activity [12] was 100%. For the same molecule, the Activity [13] was 1.3%, the Emax (MDA-MB-231) was -0.4 and the Activity [14] was 100%. For the same molecule, the Activity [15] was 100%, the Activity [16] was 88% and the IC50 [17] was 3 nM. For the same molecule, the Activity [18] was 100%, the Activity [19] was 100% and the Activity [20] was 100%. The Activity [21] was 66%.
